Screening data: PubChem, Broad Institute
Sampled rows, rich in hits. Any-hit rate of the full collection: about 2.3%.
EWS-Fli block: inhibitors of EWS/Fli oncoprotein transcriptional activity | AID 651661 | A673 NR0B1-luciferase reporter, viability-normalised | inhibition, % at 12.6 µM | 350,000 compounds, 0.67% hits;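 active = mean inhibition of at least 50% after viability correction, with every replicate also passing that limit; inconclusive = mean reaches 50% but only one of two replicates passes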;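 also: firefly luciferase signal divided by Alamar Blue viability fluorescence both relative to DMSO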
CFTR F508del cor: correctors of CFTR F508del function in bronchial epithelial cells; CFBE cells, YFP halide quenching; stimulated with forskolin plus potentiator P3; % fluorescence drop versus neutral controls; 350,000 compounds, 0.36% hits; activity (quench increase), % at 7.58 µM; AID 720511;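 active = mean added fluorescence quench of at least 8% versus neutral control, with both replicates also reaching 8%; inconclusive = only one of the mean or replicate conditions met; inactive = mean below 8% and not both replicates reaching 8%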;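 also: cells transiently co-express mutant CFTR-F508del with the halide-sensitive YFP; corrector assay measuring rescue of mutant channel to the surface after 24 h compound exposure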
PGC1a acetyl inh: modulators of PGC1a acetylation; U2OS PGC1a acetylation, AlphaScreen anti-acetyl-lysine; with virally co-expressed GCN5 acetyltransferase; 350,000 compounds, 0.17% hits; inhibition, % at 15.6 µM;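 active = every replicate shows inhibition of at least 40%; inconclusive = mean inhibition at least 40% but some replicate below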;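 also: 0% = neutral control wells and 100% = positive control wells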
PAX8 inh HTS: PAX8 transcriptional activity inhibition | inhibition, % at 12.6 µM | RMG-I TPO-luciferase reporter, SteadyGlo, 24 h | 360,000 compounds, 1.2% hits;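 active = mean replicate inhibition at least 60% with every replicate also reaching 60%; inconclusive = only one of the two criteria is met; inactive = mean below 60% and not all replicates reaching 60%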;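 also: luciferase light reporting Pax8 driven TPO promoter activity; plate controls were median of neutral control wells for no effect and mitoxantrone controls for full effect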
Env fusion inh: inhibitors of HIV Env-mediated cell fusion; HeLa-JRFL Env/CEM21 cell fusion, luciferase; inhibition, % at 12.3 µM; 360,000 compounds, 1.1% hits; AID 651610;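 active = mean replicate inhibition score of at least 50 and every replicate individually at or above 50; inconclusive = only one of the two criteria met; inactive = mean below 50 and not all replicates reaching 50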;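 also: 0% = plate neutral controls and 100% = maraviroc near 300 nM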
FN deposit inh: fibronectin deposition inhibition; inhibition, % at 12.6 µM; 350,000 compounds, 0.086% hits; AH1F fibroblasts, Alexa488-fibronectin deposition fluorescence, overnight;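 active = mean inhibition across replicates of 30% or more, regardless of how many single replicates reach that level; inconclusive = mean under 30% yet at least half of replicates reach 30%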;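 also: positive control wells lacked labelled fibronectin entirely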
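Assay system: AH1F fibroblasts / Quantity: 10000 cells per well / Medium: DMEM plus 2% serum, read in PBS / Reagent: labelled fibronectin 24 nM / Dosing: single dose, pinned / Times: 1 h cell attachment, overnight exposure to compound and label / Signal: fluorescence, ex 485 nm, em 525 nm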
* marks the source's active call; other numbers are inactive results; ? = inconclusive; nt = no result given; [ ] = another dose, or the depositor's remark.

SMILES	EWS-Fli block	CFTR F508del cor	PGC1a acetyl inh	PAX8 inh HTS	Env fusion inh	FN deposit inh
CC(C)(C)C(=O)/C(=C/c1ccncc1)n1cncn1	41	-4	nt	70*	-8	11
O=C(NCCc1ccccc1)C(c1cccs1)N(C(=O)c1csnn1)C1CC1 (stereo unspecified)	nt	nt	-2	3	-71	2
O=S(=O)(N[C@@H]1CC[C@H](CCn2cc(C3(O)CCCC3)nn2)O[C@H]1CO)c1ccc(F)cc1	3	1	7	0	-1[16.7 µM]	nt
O=C(O)CC(c1cccc(C(F)(F)F)c1)N1CCS(=O)(=O)CC1 (stereo unspecified)	4	1	3	7	11	1
COc1ccc(C#Cc2ccc3c(c2)O[C@H](CN(C)C(=O)c2ccccn2)[C@H](C)CN([C@@H](C)CO)S3(=O)=O)cc1	1	-1	-12	14	26[16.7 µM]	nt
CC12N=C3SCC(=O)N3[C@H](c3ccccc3O1)[C@H]2CO[Si](C)(C)C(C)(C)C	-2	0	-16	6	8[16.7 µM]	nt
C[C@H]1CCCCO[C@H](CN(C)C(=O)Nc2ccc(C(F)(F)F)cc2)[C@@H](C)CN([C@@H](C)CO)C(=O)c2cc(NC(=O)Nc3ccccc3)ccc2O1	-11	-3	8	81*	64*[16.7 µM]	-10
NCCOc1ccccc1-c1ccccc1	nt	nt	-4	nt	nt	nt
CN(C)CC(=O)N1[C@@H](CO)[C@@H](c2ccccc2)C12CN(C(=O)c1cccc(F)c1)C2	nt	-2	nt	nt	nt	nt
Cc1ccc2c(c1)[C@H]1[C@H](CO2)[C@H](c2ccccc2)[C@]2(C)C(=O)Nc3ccc(F)cc3C(=O)N12	56*	-3	-11	41	20	17
CCC(=O)N1CC[C@@H]2[C@H]1c1cc(C#Cc3cccc(OC)c3)ccc1N[C@@H]2CO	-9	-2	8	-7	nt	-11
C[C@H]1CCCCO[C@H](CN(C)C(=O)NC2CCCCC2)[C@@H](C)CN([C@@H](C)CO)C(=O)c2cc(NS(=O)(=O)c3ccc(Cl)cc3)ccc2O1	11	2	16	71*	1[16.7 µM]	-5
C[C@@H]1CCCCO[C@@H](CN(C)S(=O)(=O)c2ccc(F)cc2)[C@H](C)CN([C@H](C)CO)C(=O)c2cc(NC(=O)Nc3ccc(C(F)(F)F)cc3)ccc2O1	10	5	-6	73*	68*[16.7 µM]	-12
CC(C)(C)n1nnnc1C(c1cccnc1)N1CCN(C2CCCCC2)CC1 (stereo unspecified)	nt	nt	5	nt	65*	2
C[C@H](CO)N1C[C@H](C)[C@@H](CN(C)C(=O)Cc2ccccn2)Oc2ncc(C#CC3CCCC3)cc2C1=O	-12	0	-5	0	5[16.7 µM]	nt
CC(C)NC(=O)Nc1ccc2c(c1)C(=O)N([C@H](C)CO)C[C@@H](C)[C@@H](CN(C)CC1CCCCC1)OCCCC[C@H](C)O2	nt	-2	-7	12	-19[16.7 µM]	1
Nc1nc(Cl)nc2c1ncn2[C@@H]1O[C@H](CO)[C@@H](O)[C@H]1O	1	4	-5	70*	5	7
O=C(C[C@@H]1C=C[C@@H](NC(=O)C2CCOCC2)[C@H](CO)O1)Nc1ccccc1	-10	-3	-14	nt	nt	nt
COc1cc(C2Oc3ccccc3C=C2[N+](=O)[O-])cc(OC)c1OC (stereo unspecified)	52*	-13	5	-6	-42	17
C[C@@H]1CCCCO[C@H](CN(C)C(=O)Nc2cccc3ccccc23)[C@H](C)CN([C@H](C)CO)C(=O)c2cc(NS(=O)(=O)c3ccccc3)ccc2O1	19	0	-8	36	62*[16.7 µM]	-12
COCCCNC(=O)c1cccc2c(-c3ccc(OC)cc3C)coc12	13	-1	-22	16	nt	6
C/C=C/c1ccc([C@H]2[C@@H](CNC(=O)CC)N(C(=O)COC)[C@H]2CO)cc1	-3	14*	2	-9	nt	-5
CC(=O)CSc1ccc(-c2nc3cc(C)c(C)cc3[nH]2)cn1	69*	0	nt	69*	51	-1
CC(C)Cc1cc(C(=O)O)c2ccccc2n1	nt	nt	15	nt	nt	nt
C(=N\Nc1nc2ccccc2[nH]1)/c1ccc2ncccc2c1	40	-3	49*	-32	-99	8
CCCNC(=O)COc1nc2ccccc2nc1N1CCOCC1	13	0	3	103*	nt	2
O=C(Nc1ccc([N+](=O)[O-])cn1)c1cc(-c2cccc(Br)c2)nc2ccccc12	3	0	nt	115*	nt	-1
C[C@H]1CN([C@@H](C)CO)C(=O)c2cccc(NC(=O)Nc3cccc4ccccc34)c2O[C@@H]1CN(C)C(=O)Nc1ccc(C(F)(F)F)cc1	8	0	0	74*	33[16.7 µM]	nt
